Screens (PubChem)
This excerpt belongs to a sample that is enriched for hits.
Lung fibro prol: blocks proliferation of human lung fibroblasts; LL 47 human lung fibroblast viability, ATP luminescence; hits give low values; viability, % at 10 µM; 85,000 tested, 1.1% active; AID 719;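 active = viability at or below 50% in the single dose screen; inactive = viability above 50%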;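 note: compound exposure lasted 72 h before the ATP readout; 100% = median luminescence of untreated cell-only wells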
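Times – overnight cell rest, 72 h compound treatment at 37 °C · Test system – human lung fibroblast line LL 47, low passage · Amount – 1,150 cells in each well · Controls – cell-only wells, no compound · Doses – 0.1% DMSO in all compound wells · Measured by – CellTiter-Glo luminescence · Buffer or medium – IMEM plus 15% FBS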
PTEN del growth: growth suppressors of cells with PTEN tumor suppressor deletion; AID 827; viability, % at 10 µM; 140,000 tested, 1.2% active; HCT116 PTEN-null viability, CellTiter-Glo, 60 h; hits give low values;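 active = viability at or below a set limit, 4 SD under the median of all tested compounds, cut at about 3.7% in these data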;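 note: PTEN knockout HCT116 line with beta catenin targeted HCT116 as companion control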
H69AR growth 86K: blocks growth of human H69AR lung tumor cells; H69AR lung tumor viability, ATP luminescence, 72 h; hits give low values; viability, % at 10 µM; 85,000 tested, 6% active; AID 598;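 active = viability at or below 40%; inactive = viability above 40%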;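 note: multidrug resistant small cell line overexpressing MRP-1 efflux transporter; 100% = mean luminescence of untreated control wells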
HUVEC prolif 384: blocks proliferation of human endothelial cells | HUVEC proliferation, CellTiter-Glo luminescence, 72 h; hits give low values | viability, % at 10 µM (by protocol) | 86,000 tested, 1.1% active | AID 648;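 active = viability at or below 30%; inactive = viability above 30%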;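 note: 100% = median luminescence of DMSO-only cell control wells on each plate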
HCT116 bCat-KO: beta-catenin-lacking colon tumor cell growth suppression; HCT116 beta-catenin knockout viability, CellTiter-Glo, 60 h; hits give low values; viability, % at 10 µM; 140,000 tested, 1.5% active; AID 818;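 active = viability at or under a set limit, the compound median less 4 SD, cut at about 6% in these data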;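 note: 0% = Hyamine 1622 control at 20 µM and 100% = untreated cell control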
An asterisk follows results filed as active.

O=C(COc1ccccc1)Nc1nc2ccccc2[nH]1 was read as Lung fibro prol 99, PTEN del growth 99, H69AR growth 86K 102, HUVEC prolif 384 102 and HCT116 bCat-KO 99.
`CC1CCN(C(=O)CSc2nnc(-c3cccnc3)n2C2CCCCC2)CC1` gave PTEN del growth 100, H69AR growth 86K 26*, HUVEC prolif 384 101 and HCT116 bCat-KO 100.
CCc1ccccc1NC(=O)COc1cccc2ccc(C)nc12 was read as PTEN del growth 96 and HCT116 bCat-KO 99.
Nc1nsc2ccccc12 was read as PTEN del growth 4 and HCT116 bCat-KO 4.7*.
COc1ccc2c(c1)c1nc3ccccc3nc1n2CC(=O)OC(C)C was read as Lung fibro prol 39*, PTEN del growth 3.7*, H69AR growth 86K 18*, HUVEC prolif 384 57 and HCT116 bCat-KO 2.3*.
`O=c1c2ccccc2oc2nc(-c3cccs3)n(CCc3ccccc3)c(=O)c12` gave PTEN del growth 92 and HCT116 bCat-KO 90.
Screening Cc1ccccc1-n1c(SCC(=O)c2cc(C)n(C)c2C)nnc1-c1cccnc1 returned Lung fibro prol 99, PTEN del growth 109, H69AR growth 86K 39*, HUVEC prolif 384 110 and HCT116 bCat-KO 99.
Screening COC(=O)c1ccsc1NC(=O)CN1CCN(Cc2ccc3c(c2)OCO3)CC1 returned PTEN del growth 80 and HCT116 bCat-KO 79.
CCCn1c(SCC(=O)Nc2nc3c(s2)CCCC3)nc2c1c(=O)n(C)c(=O)n2C was read as Lung fibro prol 93, PTEN del growth 73, H69AR growth 86K 32*, HUVEC prolif 384 83 and HCT116 bCat-KO 91.
`O=C(CSc1nc2ccccc2c(=O)n1CCCN1CCOCC1)Nc1cccc(S(=O)(=O)N2CCCCCC2)c1` gave PTEN del growth 36 and HCT116 bCat-KO 47.
Screening CCOc1cc(-c2cc(-c3ccc(N)cc3)nc(N)c2C#N)ccc1O returned Lung fibro prol 95, PTEN del growth 43, H69AR growth 86K 3.6*, HUVEC prolif 384 66 and HCT116 bCat-KO 39.
Cc1[nH][nH]c(=O)c1C(c1c(C)[nH][nH]c1=O)c1cn(Cc2ccccc2Cl)c2ccccc12 was read as PTEN del growth 15 and HCT116 bCat-KO 24.
Screening COc1ccc2c(c1)[nH]c1c(N3CCN(Cc4ccc5c(c4)OCO5)CC3)ncnc12 returned PTEN del growth 10 and HCT116 bCat-KO 8.
CCCc1ccc(OCc2nc(-c3ccc(NC(=O)c4cccs4)cc3)no2)cc1 was read as PTEN del growth 25 and HCT116 bCat-KO 15.
Screening Nc1ccc2nc(-c3cc(Cl)c(N)c(Cl)c3)[nH]c2c1 returned Lung fibro prol 81, PTEN del growth 35, H69AR growth 86K 35*, HUVEC prolif 384 65 and HCT116 bCat-KO 36.
Screening CCOc1cccc2sc(NC(=O)c3ccc(Br)s3)nc12 returned Lung fibro prol 97, PTEN del growth 59, H69AR growth 86K 30*, HUVEC prolif 384 86 and HCT116 bCat-KO 58.
CCO/C=C/C(O)(CNC(=O)c1ccc(C(C)(C)C)cc1)C(F)(F)F (centres undefined) was read as PTEN del growth 83 and HCT116 bCat-KO 90.
For COc1ccc(N2C(=O)C(Cl)=C(N3CCN(Cc4ccccc4)CC3)C2=O)cc1 the results were Lung fibro prol 90, PTEN del growth 97, H69AR growth 86K 85, HUVEC prolif 384 86 and HCT116 bCat-KO 100.
Screening CCOc1ccccc1NC(=O)c1cccc(NC(=O)c2ccco2)c1 returned Lung fibro prol 60, PTEN del growth 98, H69AR growth 86K 25*, HUVEC prolif 384 58 and HCT116 bCat-KO 103.
For O=C(Nc1ccccc1-c1nc2ccccc2s1)c1ccco1 the results were Lung fibro prol 83, PTEN del growth 65, H69AR growth 86K 37*, HUVEC prolif 384 46 and HCT116 bCat-KO 71.
Screening Clc1ccc(-n2nnnc2-c2cnc(-c3ccncc3)nc2-c2cccs2)cc1 returned Lung fibro prol 92, PTEN del growth 8, H69AR growth 86K 9.8*, HUVEC prolif 384 76 and HCT116 bCat-KO 61.
Screening Nc1c(C(=O)NCc2ccc(F)cc2)c2nc3ccccc3nc2n1CCCN1CCOCC1 returned Lung fibro prol 68, PTEN del growth 1.0*, H69AR growth 86K 1.2*, HUVEC prolif 384 5.1* and HCT116 bCat-KO 1.3*.
Screening COc1ccc(/C=N/Nc2ccc([N+](=O)[O-])cc2)cc1Cn1cc([N+](=O)[O-])cn1 returned Lung fibro prol 92, PTEN del growth 93, H69AR growth 86K 14*, HUVEC prolif 384 48 and HCT116 bCat-KO 89.
For CC(C)Oc1ccc(C(=O)Nc2ccccc2N2CCCC2)cc1 the results were Lung fibro prol 88, PTEN del growth 101, H69AR growth 86K 32*, HUVEC prolif 384 111 and HCT116 bCat-KO 96.
Screening N=c1c2c(-c3ccccc3)c(-c3ccccc3)n(Cc3ccccc3)c2ncn1CCCn1ccnc1 returned Lung fibro prol 2.4*, PTEN del growth 2.0*, H69AR growth 86K -0.2*, HUVEC prolif 384 2.3* and HCT116 bCat-KO 1.2*.
For COc1ccc(OCCn2nnc(-c3ccc(Cl)cc3)n2)cc1 the results were PTEN del growth 99 and HCT116 bCat-KO 96.
For CCCCNS(=O)(=O)c1ccc2nc(-c3cccnc3)cc(C(=O)NC3CC3)c2c1 the results were PTEN del growth 0.4* and HCT116 bCat-KO 0.3*.
`Oc1ccc(-c2n[nH]c(=S)n2-c2ccc3c(c2)OCCO3)cc1` gave PTEN del growth 89 and HCT116 bCat-KO 90.
Screening CCOc1ccc(S(=O)(=O)N2CCN(C(=O)c3cc4c(s3)CCCC4)CC2)cc1 returned PTEN del growth 75 and HCT116 bCat-KO 71.
For Cc1cc(NC(=O)Nc2cccc(C(F)(F)F)c2)no1 the results were Lung fibro prol 99, PTEN del growth 85, H69AR growth 86K 98, HUVEC prolif 384 87 and HCT116 bCat-KO 80.
`Cc1cc(NC(=O)CSc2nc3sc(C)c(C)c3c(=O)n2C2CCCC2)no1` gave Lung fibro prol 15*, PTEN del growth 85, H69AR growth 86K 15*, HUVEC prolif 384 45 and HCT116 bCat-KO 89.
For c1ccc2sc(Sc3ncnc4sccc34)nc2c1 the results were PTEN del growth 4 and HCT116 bCat-KO 4.2*.
`O=C(NC1CC1)c1cccc(Nc2ccc(-c3ccc4c(c3)OCCO4)nn2)c1` gave Lung fibro prol 83, PTEN del growth 51, H69AR growth 86K 32*, HUVEC prolif 384 73 and HCT116 bCat-KO 56.
For CCOC(=O)c1c(C)nc(SCC(N)=O)c(C#N)c1-c1ccccc1 the results were PTEN del growth 95 and HCT116 bCat-KO 83.
Screening Cc1ccc(C2Nc3cccc4cccc(c34)N2)s1 returned PTEN del growth 102 and HCT116 bCat-KO 99.
For Cc1ccc(F)cc1NC(=O)c1ccc(NS(=O)(=O)c2ccc(Br)s2)cc1 the results were PTEN del growth 92 and HCT116 bCat-KO 85.
Cc1ccc(NC(=O)c2ccc(-c3nn(C)c(=O)c4ccccc34)cc2)c(C)c1 was read as Lung fibro prol 97, PTEN del growth 76, H69AR growth 86K 77, HUVEC prolif 384 100 and HCT116 bCat-KO 77.
Cc1cc2c(N=NC(=O)C3CC3c3ccccc3)c(O)[nH]c2cc1Br (centres undefined) was read as PTEN del growth 5 and HCT116 bCat-KO 7.
Screening CCOC(=O)c1c(C)c(C(=O)Nc2ccc3c(c2)OCCO3)c(C)n1C returned Lung fibro prol 95, PTEN del growth 69, H69AR growth 86K 54, HUVEC prolif 384 90 and HCT116 bCat-KO 77.
